# According to ChEMBL document CHEMBL5344427, “Small Molecule Ligands of the BET-like Bromodomain, SmBRD3, Affect Schistosoma mansoni Survival, Oviposition, and Development” (J Med Chem, 2023):
# Calls of active or inactive are those of the source. No cut-off for these calls is given here.
# How the values were obtained:
# [1] = Prodrug conversion in Schistosoma mansoni adult worms assessed as 4-{(2S,4R)-1-acetyl-2-methyl-4-[(quinolin-6-yl)amino]-1,2,3,4-tetrahydroquinolin-6-yl}benzoic acid metabolite formation at 20 uM incubated for 24 hrs followed by compound washout thrice and subsequent addition of fresh medium without compound by LC-MS analysis; format: ADME
# In short: (§1)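 Adult worms exposed to 20 μM compound for 24 h, medium exchanged three times, worms then lysed; parent and acid levels in lysate quantified by LCMS.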
# [2] = Binding affinity to Schistosoma mansoni BRD3 BD 2 assessed as dissociation constant by ITC analysis
# Schistosoma mansoni [3] = assay: Antiparasitic activity against Schistosoma mansoni assessed as inhibition of miracidia to sporocyst transformation incubated for 48 hrs by enumeration method; format: functional, organism-based; settings: dose 0.5-25 µM
# In short: (§2)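 Miracidia hatched from eggs, washed in Chernin's balanced salt solution, 15–25 per well. Exposed to 0.5, 2.0, 5.0, 10 and 25 μM final in 1% DMSO, 48 h at 26 °C in the dark. Dead, partially and fully transformed parasites counted as % of population. Three independent experiments, two technical replicates each; CBSS/1% DMSO negative control.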
# [4] = Prodrug conversion in Schistosoma mansoni adult worms assessed as ester hydrolysis in media at 20 uM incubated for 24 hrs followed by compound washout thrice and subsequent addition of fresh medium without compound by LC-MS analysis; format: ADME
# [5] = Drug uptake in Schistosoma mansoni adult worms at 20 uM incubated for 24 hrs followed by compound washout thrice and subsequent addition of fresh medium without compound by LC-MS analysis; format: ADME; in short: as §1
# Schistosoma mansoni [6] = assay: Antiparasitic activity against Schistosoma mansoni adult worms assessed as lethality at 20 uM incubated for 72 hrs; format: functional, organism-based
# Schistosoma mansoni [7] = assay: Binding affinity to Schistosoma mansoni BRD3 BD 1 and 2 assessed as thermal stability at 50 uM by DSF analysis
# In short: (§3)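 Differential scanning fluorimetry on recombinant SmBRD3(1,2) tandem construct or SmBRD3(2) single domain, compounds at 50 μM; ΔTm as mean of n = 3 with SD.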
# Schistosoma mansoni [8] = assay: Binding affinity to Schistosoma mansoni BRD3 BD 2 assessed as thermal stability at 50 uM by DSF analysis; in short: as §3
# Schistosoma mansoni [9] = assay: Antiparasitic activity against Schistosoma mansoni assessed as effect on schistosomula motility at 10 to 20 uM incubated for 72 hrs by high content imaging analysis; format: functional, organism-based; settings: dose 10-20 µM
# In short: (§4)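 Schistosomula from mechanically transformed cercariae, 120/well, dosed from 10 mM DMSO stock at 20 and 10 μM final in duplicate (0.625% DMSO), ≥4 independent screens (Z′ >0.35). Auranofin 10 μM positive and DMSO negative controls. Phenotype and motility read by high content imaging after 72 h.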
# Schistosoma mansoni [10] = assay: Antiparasitic activity against Schistosoma mansoni assessed as effect on schistosomula phenotype at 10 to 20 uM incubated for 72 hrs by high content imaging analysis; format: functional, organism-based; settings: dose 10-20 µM; in short: as §4
# Schistosoma mansoni [11] = assay: Binding affinity to Schistosoma mansoni BRD3 BD 2 by ITC analysis
# Schistosoma mansoni [12] = assay: Binding affinity to Schistosoma mansoni BRD3 BD 1 assessed as thermal stability at 50 uM by DSF analysis
# Schistosoma mansoni [13] = assay: Antiparasitic activity against Schistosoma mansoni assessed as effect on schistosomula phenotype incubated for 72 hrs by high content imaging analysis; format: functional, organism-based; in short: as §4
# Schistosoma mansoni [14] = assay: Antiparasitic activity against Schistosoma mansoni assessed as effect on schistosomula motility incubated for 72 hrs by high content imaging analysis; format: functional, organism-based; in short: as §4
# Schistosoma mansoni [15] = assay: Antiparasitic activity against Schistosoma mansoni assessed as inhibition of miracidia to sporocyst transformation at 0.5 to 25 uM incubated for 48 hrs by enumeration method; format: functional, organism-based; settings: dose 0.5-25 µM; in short: as §2
# [16] = Prodrug conversion in Schistosoma mansoni adult worms assessed as 3-(3,5-dimethylisoxazol-4-yl)-5-(hydroxy(phenyl)methyl)phenol metabolite formation at 20 uM incubated for 24 hrs followed by compound washout thrice and subsequent addition of fresh medium without compound by LC-MS analysis; format: ADME
# Schistosoma mansoni [17] = assay: Antiparasitic activity against Schistosoma mansoni adult worms assessed as reduction in worm pairing at 20 uM incubated for 72 hrs by imaging analysis; format: functional, organism-based
# In short: (§5)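 Adult worm pairs perfused from TO mice infected percutaneously 7 weeks earlier with 180 cercariae; 1 pair/well in duplicate, dosed at 20 μM in 0.2% DMSO for 72 h. Motility scored by digital image processing (WormassayGP2); in vitro laid eggs counted and pairing noted. DMSO negative and praziquantel positive controls; n = 2 independent screens, 2 technical replicates each.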
# [18] = Binding affinity to Schistosoma mansoni BRD3 BD 1 and 2 assessed as dissociation constant by ITC analysis
# Schistosoma mansoni [19] = assay: Antiparasitic activity against Schistosoma mansoni adult worms assessed as reduction in oviposition at 20 uM incubated for 72 hrs by imaging analysis; format: functional, organism-based; in short: as §5
# Schistosoma mansoni [20] = assay: Antiparasitic activity against Schistosoma mansoni adult worms assessed as effect on worm motility at 20 uM incubated for 72 hrs by imaging analysis; format: functional, organism-based; in short: as §5
compound,measurement,setting,value
CCOC(=O)c1ccc(-c2ccc3c(c2)[C@H](Nc2ccc4ncccc4c2)C[C@H](C)N3C(C)=O)cc1,Drug metabolism,[1],Metabolite_Detected
same,Kd,[2],364 nM
same,inhibition,Schistosoma mansoni [3],Dose-Dependent Effect
same,Drug metabolism,[4],Metabolite_Detected
same,Drug uptake,[5],Active
same,Activity,Schistosoma mansoni [6],inactive
CC(=O)N1c2ccc(-c3ccc(C(=O)O)cc3)cc2[C@H](Nc2ccc(Cl)cc2)C[C@@H]1C,Activity,Schistosoma mansoni [7],Active
same,pKd,[2],5.7
same,Activity,Schistosoma mansoni [8],Active
same,Activity,Schistosoma mansoni [6],inactive
CC(=O)N1c2ccc(-c3ccc(C(=O)O)cc3)cc2[C@@H](Nc2ccc3ccsc3c2)C[C@H]1C,Activity,Schistosoma mansoni [9],inactive
same,Activity,Schistosoma mansoni [10],inactive
same,Activity,Schistosoma mansoni [11],inactive
same,Activity,Schistosoma mansoni [6],inactive
Cc1noc(C)c1-c1cc(O)cc(C(O)c2ccccc2)c1 (centres undefined),Activity,Schistosoma mansoni [7],Active
same,Activity,Schistosoma mansoni [12],Active
same,Activity,Schistosoma mansoni [11],inactive
same,Activity,Schistosoma mansoni [8],inactive
same,Activity,Schistosoma mansoni [6],inactive
CC(=O)N1c2ccc(-c3ccc(C(=O)O)cc3)cc2[C@H](Nc2ccc3[nH]ccc3c2)C[C@@H]1C,EC50,Schistosoma mansoni [13],2970 nM
same,pKd,[2],6.2
same,EC50,Schistosoma mansoni [14],1810 nM
same,Activity,Schistosoma mansoni [6],inactive
CCOC(=O)c1ccc(-c2ccc3c(c2)[C@H](Nc2ccc4[nH]ccc4c2)C[C@H](C)N3C(C)=O)cc1,Kd,[2],651 nM
same,Activity,Schistosoma mansoni [6],inactive
CCOC(=O)c1ccc(-c2ccc3c(c2)[C@H](Nc2ccc4ncsc4c2)C[C@H](C)N3C(C)=O)cc1,Kd,[2],1180 nM
same,Activity,Schistosoma mansoni [6],inactive
CC(=O)N1c2ccc(-c3ccc(C(=O)O)cc3)cc2[C@H](Nc2ccc3ccoc3c2)C[C@@H]1C,EC50,Schistosoma mansoni [13],2430 nM
same,pKd,[2],5.9
same,EC50,Schistosoma mansoni [14],3920 nM
same,Activity,Schistosoma mansoni [6],inactive
Cc1noc(C)c1-c1cc(O)cc(C(O)c2cccnc2)c1 (centres undefined),Activity,Schistosoma mansoni [11],inactive
same,Activity,Schistosoma mansoni [6],inactive
CC(=O)Oc1cc(-c2c(C)noc2C)cc(C(O)c2ccccc2)c1 (centres undefined),Activity,Schistosoma mansoni [9],Active
same,inhibition,Schistosoma mansoni [15],inactive
same,Activity,Schistosoma mansoni [10],Active
same,Activity,Schistosoma mansoni [11],inactive
same,Drug metabolism,[16],Metabolite_Detected
same,Activity,Schistosoma mansoni [6],inactive
O=C(C1CCCCC1)N1CC(=O)N2CCc3ccccc3C2C1 (centres undefined),Activity,Schistosoma mansoni [6],inactive
CCOC(=O)c1ccc(-c2ccc3c(c2)[C@H](Nc2ccc4ccoc4c2)C[C@H](C)N3C(C)=O)cc1,Kd,[2],1180 nM
same,Activity,Schistosoma mansoni [6],inactive
CC(=O)N1c2ccc(-c3ccc(C(=O)O)cc3)cc2[C@H](Nc2ccc3ccsc3c2)C[C@@H]1C,pKd,[2],6.2
same,Activity,Schistosoma mansoni [6],inactive
CCOC(=O)c1ccc(-c2ccc3c(c2)[C@@H](Nc2ccc4ccsc4c2)C[C@@H](C)N3C(C)=O)cc1,Activity,Schistosoma mansoni [9],inactive
same,inhibition,Schistosoma mansoni [15],Active
same,Activity,Schistosoma mansoni [17],inactive
same,Activity,Schistosoma mansoni [10],inactive
same,Activity,Schistosoma mansoni [6],inactive
CC(=O)N1c2ccc(-c3ccc(C(=O)O)cc3)cc2[C@H](Nc2ccc3ncsc3c2)C[C@@H]1C,EC50,Schistosoma mansoni [13],2140 nM
same,pKd,[2],5.9
same,EC50,Schistosoma mansoni [14],2850 nM
same,Activity,Schistosoma mansoni [6],inactive
CCOC(=O)c1ccc(-c2ccc3c(c2)[C@H](Nc2ccc4sccc4c2)C[C@H](C)N3C(C)=O)cc1,Activity,Schistosoma mansoni [6],inactive
Cc1noc(C)c1-c1cc(O)cc(C(O)c2ccc(F)cc2)c1 (centres undefined),inhibition,Schistosoma mansoni [15],inactive
same,Activity,Schistosoma mansoni [11],inactive
same,Activity,Schistosoma mansoni [6],inactive
Cc1sc2c(c1C)C(c1ccc(Cl)cc1)=N[C@@H](CC(=O)OC(C)(C)C)c1nnc(C)n1-2,Kd,[18],445 nM
same,pKd,[18],6.4
same,Activity,Schistosoma mansoni [7],Active
same,Activity,Schistosoma mansoni [12],Active
same,inhibition,Schistosoma mansoni [15],Active
same,Activity,Schistosoma mansoni [11],inactive
same,Activity,Schistosoma mansoni [8],inactive
same,Activity,Schistosoma mansoni [6],inactive
CCOC(=O)c1ccc(-c2ccc3c(c2)[C@H](Nc2ccc4ccsc4c2)C[C@H](C)N3C(C)=O)cc1,Activity,Schistosoma mansoni [19],Active
same,inhibition,Schistosoma mansoni [3],Dose-Dependent Effect
same,Activity,Schistosoma mansoni [17],Active
same,Activity,Schistosoma mansoni [20],Active
same,Activity,Schistosoma mansoni [6],inactive
CC(=O)N1c2ccc(-c3ccc(C(=O)O)cc3)cc2[C@H](Nc2ccc3ncccc3c2)C[C@@H]1C,EC50,Schistosoma mansoni [13],1110 nM
same,pKd,[2],6.4
same,EC50,Schistosoma mansoni [14],3300 nM
same,Activity,Schistosoma mansoni [6],inactive
COc1cc2c3c(cnc2cc1-c1c(C)noc1C)NC(=O)C3[C@H](C)c1ccccn1 (some centres undefined),pKd,[2],5.2
CC(=O)N1c2ccc(-c3ccc(C(=O)O)cc3)cc2[C@H](Nc2ccc3sccc3c2)C[C@@H]1C,pKd,[2],6.3
same,Activity,Schistosoma mansoni [6],inactive
CC[C@@H]1C(=O)N(C)c2cnc(Nc3ccc(C(=O)NC4CCN(C)CC4)cc3OC)nc2N1C1CCCC1,Activity,Schistosoma mansoni [7],Active
same,Activity,Schistosoma mansoni [8],Active
